# Measured values taken from ChEMBL document CHEMBL4028906, “Allosteric Inhibitors of SHP2 with Therapeutic Potential for Cancer Treatment” (J Med Chem, 2017).
# Active and inactive are the calls of the source. The calls are words filed in the database; no cut-off is given here.
# Columns and labels:
# NCI-H1975 = experiment: Antiproliferative activity against human NCI-H1975 cells at 3 to 6 uM after 2 days by CellTiter-Glo assay; assay type: functional, cell-based
# Procedure, shortened: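 3000 cells/well in 96-well plates, grown overnight, then inhibitor at indicated concentrations for 2 days (48 h). Viability by CellTiter-Glo; mean±s.d., n=3.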
# [1] = target: T1, Tyrosine-protein phosphatase non-receptor type 11 (Homo sapiens) (UniProt Q06124); experiment: Allosteric inhibition of SHP2 in human NCI-H661 cells assessed as downregulation of ERK1/2 activation at 10 uM by Western blot analysis; assay type: cell-based; details: TDE = time-dependent effect
# T1 sequence (whole entry): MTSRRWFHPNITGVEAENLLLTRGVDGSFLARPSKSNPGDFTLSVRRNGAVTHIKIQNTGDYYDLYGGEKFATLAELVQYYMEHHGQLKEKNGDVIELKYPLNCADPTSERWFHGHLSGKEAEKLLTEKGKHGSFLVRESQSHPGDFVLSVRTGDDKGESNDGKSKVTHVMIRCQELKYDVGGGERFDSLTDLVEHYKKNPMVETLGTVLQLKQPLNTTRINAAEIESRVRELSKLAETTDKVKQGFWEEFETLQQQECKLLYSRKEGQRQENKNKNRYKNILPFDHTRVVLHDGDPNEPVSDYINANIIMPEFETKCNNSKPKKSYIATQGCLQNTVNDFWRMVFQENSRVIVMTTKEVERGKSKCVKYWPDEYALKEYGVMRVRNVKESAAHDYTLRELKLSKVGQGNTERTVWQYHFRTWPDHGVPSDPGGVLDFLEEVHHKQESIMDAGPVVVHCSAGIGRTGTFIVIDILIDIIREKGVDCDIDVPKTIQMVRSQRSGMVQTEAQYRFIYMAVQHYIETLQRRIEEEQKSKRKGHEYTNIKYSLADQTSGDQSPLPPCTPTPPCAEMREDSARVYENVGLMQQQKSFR
# [2] = Allosteric inhibition of SHP2 E76A mutant (unknown origin) expressed in Escherichia coli BL21(DE3) using DIFMUP as substrate preincubated for 20 mins followed by substrate addition measured after 20 mins by phosphatase assay; parameters: species or system Homo sapiens
# Procedure, shortened: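 His-tagged SHP2 constructs expressed in E. coli BL21(DE3) (0.5 mM IPTG, 5 h, 30 °C) and Ni-column purified. 1.5 nM enzyme preincubated 20 min at room temperature with compound in 0.1 M sodium acetate pH 5.0. DIFMUP then added, 20 min further, fluorescence at 358/455 nm. Eight 3-fold dilutions, duplicate wells, IC50 from at least three independent experiments.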
# MV4-11 = experiment: Antitumor activity against human MV4-11 cells xenografted in BALB/c mouse assessed as tumor growth inhibition at 10 mg/kg administered qd via oral gavage measured twice weekly relative to control; assay type: functional; details: MV4-11, po, read-out: TGI
# Procedure, shortened: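 Female BALB/c nude mice given subcutaneous MV4;11 cells (5×10^6, in 50% phenol red-free matrigel in PBS). Once tumours reached about 230 mm³, mice were randomised to vehicle or oral gavage once daily (10 ml/kg). Tumour volume was measured by caliper in two dimensions twice a week, along with body weight. Data given as mean±sem, with significance assessed on day 14.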
compound,measurement,setting,value
CC1(N)CCN(c2nc(-c3ccc4cc(Br)ccc4c3)cs2)CC1,Activity,NCI-H1975,Active
same,inhibition,[1],Tde
same,IC50,[2],710 nM
same,inhibition in vivo at 10 mg/kg,MV4-11,44.6%
